Reference: ChEMBL document CHEMBL3091460, “Synthesis of combretastatin A-4 O-alkyl derivatives and evaluation of their cytotoxic, antiangiogenic and antitelomerase activity” (Bioorg Med Chem, 2013)

Key:
[1] = Selectivity ratio of IC50 for HEK293 cells to IC50 for human HT-29 cells; type: ADME, cell-based; conditions: HEK293 cells versus HT-29 cells, read-out: Ratio IC50
MCF7 = assay: Cytotoxicity against human MCF7 cells assessed as growth inhibition after 3 days by MTT assay; type: functional, cell-based; conditions: MCF7, 72 h
Outline: (§1)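 5 × 10³ cells per well (HT-29, MCF-7 or HEK-293) exposed for 3 days at 37 °C, 5% CO2, humidified. MTT (5 mg/ml in PBS) added for a further 4 h at 37 °C. Formazan dissolved in 0.04 N HCl/2-propanol and read at 550 nm. Run in triplicate. IC50 taken as the concentration giving 50% growth inhibition.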

[2] = Selectivity ratio of IC50 for HEK293 cells to IC50 for human MCF7 cells; type: ADME, cell-based; conditions: HEK293 cells versus MCF7 cells, read-out: Ratio IC50
HT-29 [3] = assay: Antiangiogenic activity in human HT-29 cells assessed as inhibition of VEGF production at < IC50 after 72 hrs by ELISA relative to control; values are per cent of control
HEK293 = assay: Cytotoxicity against HEK293 cells assessed as growth inhibition after 3 days by MTT assay; type: cell-based; conditions: Homo sapiens, HEK293, 72 h; outline: as §1
HT-29 [4] = assay: Cytotoxicity against human HT-29 cells assessed as growth inhibition after 3 days by MTT assay; type: functional, cell-based; conditions: HT-29, 72 h; outline: as §1
HT-29 [5] = assay: Inhibition of TERT mRNA expression in human HT-29 cells after 48 hrs by RT-PCR analysis relative to control; type: functional
Outline: (§2)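 HT-29 cells grown to 70–80% confluence and serum-starved 24 h, then treated in DMSO for 48 h. Total RNA extracted, converted to cDNA and PCR-amplified with gene-specific primers. PCR cycles were VEGF 94 °C 30 s/58 °C 1 min/72 °C 1 min 50 s; hTERT 94 °C 1 min/57 °C 1 min/72 °C 1 min 30 s; c-Myc as VEGF. Agarose gel bands quantified by densitometry and normalized to β-actin. DMSO control set to 100%. At least three measurements per case, mean ± SEM, one-sample t-test.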

HT-29 [6] = assay: Antiangiogenic activity in human HT-29 cells assessed as inhibition of VEGF mRNA expression at < IC50 after 48 hrs by RT-PCR analysis relative to control; values are per cent of control
HT-29 [7] = assay: Inhibition of c-myc mRNA expression in human HT-29 cells after 48 hrs by RT-PCR analysis relative to control; type: functional; outline: as §2

Which results are given for COc1ccc(/C=C\c2cc(OC)c(OC)c(OC)c2)cc1OCc1ccc(Br)cc1?
selectivity ratio [1]: 0.4; IC50 (MCF7): 29 µM; selectivity ratio [2]: 1.6; level, % of control (HT-29 [3]): 99%; IC50 (HEK293): 45 µM; IC50 (HT-29 [4]): 108 µM

Which selectivity ratio [1] does the source give for COc1ccccc1/C=C/CCCOc1cc(/C=C\c2cc(OC)c(OC)c(OC)c2)ccc1OC here?
The selectivity ratio was greater than 4.6.

And the IC50 (MCF7)?
The IC50 was 21 µM.

What about the selectivity ratio [2] of the same compound?
Its selectivity ratio is greater than 19.

What about the “level, % of control” value (HT-29 [3]) of the same compound?
Its value is 52%.

What about the IC50 (HEK293) of the same compound?
Its IC50 is greater than 400 µM.

And the IC50 (HT-29 [4])?
Its IC50 is 86 µM.

Which results are given for C=CCOc1cc(/C=C\c2cc(OC)c(OC)c(OC)c2)ccc1OC?
selectivity ratio [1]: 1.5; IC50 (MCF7): 12 µM; selectivity ratio [2]: 3.6; level, % of control (HT-29 [3]): 51%; IC50 (HEK293): 43.5 µM; IC50 (HT-29 [4]): 29 µM

With COc1ccc(/C=C\c2cc(OC)c(OC)c(OC)c2)cc1OCc1ccccc1 as the compound, how does the selectivity ratio [1] read?
Its selectivity ratio is 0.4.

And the IC50 (MCF7)?
Its IC50 is 59 µM.

And the selectivity ratio [2]?
Its selectivity ratio is 0.3.

What about the “level, % of control” value (HT-29 [3]) of the same compound?
Its value is 79%.

What about the IC50 (HEK293) of the same compound?
Its IC50 is 15 µM.

What about the IC50 (HT-29 [4]) of the same compound?
Its IC50 is 39 µM.

Which selectivity ratio [1] does the source give for C/C=C/COc1cc(/C=C\c2cc(OC)c(OC)c(OC)c2)ccc1OC here?
Its selectivity ratio is 0.8.

And the IC50 (MCF7)?
The IC50 was 5.4 µM.

And the “inhibition (INH)” value (HT-29 [5])?
The value was 96%.

And the selectivity ratio [2]?
The selectivity ratio was 25.

What about the “level, % of control” value (HT-29 [6]) of the same compound?
Its value is 69%.

And the “level, % of control” value (HT-29 [3])?
Its value is 44%.

What about the IC50 (HEK293) of the same compound?
Its IC50 is 135 µM.

What about the IC50 (HT-29 [4]) of the same compound?
The IC50 was 161 µM.

What about the “inhibition (INH)” value (HT-29 [7]) of the same compound?
The value was 92%.

For COc1cccc(/C=C/CCCOc2cc(/C=C\c3cc(OC)c(OC)c(OC)c3)ccc2OC)c1, which selectivity ratio [1] is on record?
The selectivity ratio was 1.6.

And the IC50 (MCF7)?
The IC50 was 41 µM.

What about the “inhibition (INH)” value (HT-29 [5]) of the same compound?
Its value is 63%.

What about the selectivity ratio [2] of the same compound?
Its selectivity ratio is 1.

What about the “level, % of control” value (HT-29 [6]) of the same compound?
Its value is 97%.

What about the “level, % of control” value (HT-29 [3]) of the same compound?
Its value is 38%.

What about the IC50 (HEK293) of the same compound?
The IC50 was 39 µM.

And the IC50 (HT-29 [4])?
Its IC50 is 25 µM.

What about the “inhibition (INH)” value (HT-29 [7]) of the same compound?
Its value is 60%.

With COc1ccc(/C=C\c2cc(OC)c(OC)c(OC)c2)cc1OCCC/C=C/c1ccc(Cl)cc1 as the compound, how does the selectivity ratio [1] read?
Its selectivity ratio is 6.2.

What about the IC50 (MCF7) of the same compound?
Its IC50 is 40 µM.

What about the selectivity ratio [2] of the same compound?
Its selectivity ratio is 2.8.

What about the “level, % of control” value (HT-29 [3]) of the same compound?
The value was 60%.

And the IC50 (HEK293)?
Its IC50 is 111 µM.

And the IC50 (HT-29 [4])?
The IC50 was 18 µM.

With COc1ccc(/C=C/CCCOc2cc(/C=C\c3cc(OC)c(OC)c(OC)c3)ccc2OC)cc1 as the compound, how does the selectivity ratio [1] read?
Its selectivity ratio is 1.9.

What about the IC50 (MCF7) of the same compound?
The IC50 was 16 µM.

What about the selectivity ratio [2] of the same compound?
Its selectivity ratio is 5.5.

And the “level, % of control” value (HT-29 [3])?
The value was 50%.

And the IC50 (HEK293)?
The IC50 was 88 µM.

What about the IC50 (HT-29 [4]) of the same compound?
Its IC50 is 47 µM.

With COc1ccc(COc2cc(/C=C\c3cc(OC)c(OC)c(OC)c3)ccc2OC)cc1 as the compound, how does the selectivity ratio [1] read?
The selectivity ratio was 1.4.

And the IC50 (MCF7)?
Its IC50 is 48 µM.

What about the selectivity ratio [2] of the same compound?
The selectivity ratio was 1.3.

What about the “level, % of control” value (HT-29 [3]) of the same compound?
The value was 57%.

What about the IC50 (HEK293) of the same compound?
The IC50 was 64 µM.

What about the IC50 (HT-29 [4]) of the same compound?
The IC50 was 47 µM.

With COCOc1ccccc1/C=C/CCCOc1cc(/C=C\c2cc(OC)c(OC)c(OC)c2)ccc1OC as the compound, how does the selectivity ratio [1] read?
Its selectivity ratio is 11.

What about the IC50 (MCF7) of the same compound?
The IC50 was 4.4 µM.

And the “inhibition (INH)” value (HT-29 [5])?
The value was 76%.

What about the selectivity ratio [2] of the same compound?
Its selectivity ratio is 24.1.

What about the “level, % of control” value (HT-29 [6]) of the same compound?
The value was 80%.

What about the “level, % of control” value (HT-29 [3]) of the same compound?
Its value is 42%.

What about the IC50 (HEK293) of the same compound?
Its IC50 is 106 µM.

And the IC50 (HT-29 [4])?
Its IC50 is 9.6 µM.

And the “inhibition (INH)” value (HT-29 [7])?
Its value is 75%.

What does the source list for COc1ccc(/C=C\c2cc(OC)c(OC)c(OC)c2)cc1O [COMBRETASTATIN A4]?
selectivity ratio [1]: 5.9; IC50 (MCF7): 1 µM; inhibition (INH) (HT-29 [5]): 74%; selectivity ratio [2]: 25; level, % of control (HT-29 [6]): 91%; level, % of control (HT-29 [3]): 47%; IC50 (HEK293): 25 µM; IC50 (HT-29 [4]): 4.2 µM; inhibition (INH) (HT-29 [7]): 99%

Which selectivity ratio [1] does the source give for COc1ccc(/C=C\c2cc(OC)c(OC)c(OC)c2)cc1OCCC/C=C/c1ccc(Br)cc1 here?
The selectivity ratio was 5.

What about the IC50 (MCF7) of the same compound?
Its IC50 is 37 µM.

What about the “inhibition (INH)” value (HT-29 [5]) of the same compound?
The value was 39%.

What about the selectivity ratio [2] of the same compound?
The selectivity ratio was 1.5.

What about the “level, % of control” value (HT-29 [6]) of the same compound?
Its value is 73%.

And the “level, % of control” value (HT-29 [3])?
The value was 48%.

And the IC50 (HEK293)?
Its IC50 is 55 µM.

And the IC50 (HT-29 [4])?
The IC50 was 11 µM.

What about the “inhibition (INH)” value (HT-29 [7]) of the same compound?
The value was 35%.

With COCOc1ccc(/C=C/CCCOc2cc(/C=C\c3cc(OC)c(OC)c(OC)c3)ccc2OC)cc1 as the compound, how does the selectivity ratio [1] read?
The selectivity ratio was 3.6.

And the IC50 (MCF7)?
Its IC50 is 42 µM.

What about the “inhibition (INH)” value (HT-29 [5]) of the same compound?
The value was 60%.

What about the selectivity ratio [2] of the same compound?
Its selectivity ratio is 0.6.

What about the “level, % of control” value (HT-29 [6]) of the same compound?
Its value is 66%.

And the “level, % of control” value (HT-29 [3])?
The value was 51%.

What about the IC50 (HEK293) of the same compound?
The IC50 was 25 µM.

What about the IC50 (HT-29 [4]) of the same compound?
The IC50 was 7 µM.

What about the “inhibition (INH)” value (HT-29 [7]) of the same compound?
Its value is 58%.

Which selectivity ratio [1] does the source give for COc1ccc(/C=C\c2cc(OC)c(OC)c(OC)c2)cc1OCCC/C=C/c1ccc(F)cc1 here?
Its selectivity ratio is 1.2.

And the IC50 (MCF7)?
Its IC50 is 16 µM.

And the selectivity ratio [2]?
The selectivity ratio was 7.2.

And the “level, % of control” value (HT-29 [3])?
Its value is 57%.

What about the IC50 (HEK293) of the same compound?
Its IC50 is 115 µM.

And the IC50 (HT-29 [4])?
The IC50 was 98 µM.

For COCOc1cccc(/C=C/CCCOc2cc(/C=C\c3cc(OC)c(OC)c(OC)c3)ccc2OC)c1, which selectivity ratio [1] is on record?
The selectivity ratio was 0.5.

And the IC50 (MCF7)?
The IC50 was 8 µM.

What about the “inhibition (INH)” value (HT-29 [5]) of the same compound?
Its value is 79%.

What about the selectivity ratio [2] of the same compound?
The selectivity ratio was 3.7.

What about the “level, % of control” value (HT-29 [6]) of the same compound?
Its value is 90%.

And the “level, % of control” value (HT-29 [3])?
The value was 51%.

What about the IC50 (HEK293) of the same compound?
The IC50 was 30 µM.

What about the IC50 (HT-29 [4]) of the same compound?
Its IC50 is 59 µM.

And the “inhibition (INH)” value (HT-29 [7])?
The value was 72%.
